Results as given in ChEMBL document CHEMBL1140702, “New celecoxib derivatives as anti-inflammatory agents” (J Med Chem, 2008).

What was measured:
Rattus norvegicus [1] = assay: Antiinflammatory activity in Wistar rat assessed as inhibition of carrageenan-induced paw edema at 10 mg/kg, po after 7 hrs relative to celecoxib; type: functional; settings: for inhibition in vivo at 10 mg/kg: Rattus norvegicus, Wistar, po, 7 h
In short: (§1)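 Male Wistar rats (140–150 g; n = 6–12/group) given 50 µL of 1% carrageenan subcutaneously into the right hind paw subplantar region. Oral test doses. Edema is the pre- versus post-treatment volume difference (mL), read by water-displacement plethysmometer.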

Rattus norvegicus [2] = assay: Antiinflammatory activity in Wistar rat assessed as inhibition of carrageenan-induced paw edema at 10 mg/kg, po after 6 hrs relative to celecoxib; type: functional; settings: for inhibition in vivo at 10 mg/kg: Rattus norvegicus, Wistar, po, 6 h; in short: as §1
Rattus norvegicus [3] = assay: Antiinflammatory activity in Wistar rat assessed as inhibition of carrageenan-induced paw edema at 10 mg/kg, po after 4 hrs relative to celecoxib; type: functional; settings: for inhibition in vivo at 10 mg/kg: Rattus norvegicus, Wistar, po, 4 h; in short: as §1
Rattus norvegicus [4] = assay: Effect on acetic acid-induced chronic gastric ulcer Wistar rat assessed as area of ulcer at 2.0 mg/kg, po; type: functional, Stomach
In short: (§2)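 Chronic ulcer (Okabe method): under ether anesthesia, male Wistar rats (150–170 g) had 0.05 mL 20% acetic acid injected into the submucosa of the anterior glandular stomach wall via laparotomy. Oral dosing with methylcellulose vehicle control. Killed after 12 days. Ulcer area taken as length × width (mm²); body-weight change recorded.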

Rattus norvegicus [5] = assay: Increase in body weight in acetic acid-induced chronic gastric ulcer Wistar rat at 2.0 mg/kg, po; type: functional, Stomach; in short: as §2
Rattus norvegicus [6] = assay: Analgesic activity in chronic model Wistar rat assessed as reversal of carrageenan-induced hind paw edema at 30 mg/kg, po after 120 mins by mechanical hyperalgesia test relative to celecoxib; type: functional
In short: (§3)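 Randall-Selitto test: male Wistar rats (140–190 g; n = 8–12/group), carrageenan injected subcutaneously in the subplantar right hind paw. Basal paw-withdrawal pressure threshold (g) measured before carrageenan, then after oral dosing at 30, 60, 120 and 180 min. Maximal threshold reduction develops 2–3 h post-injection. Analgesia expressed as % reversal of hyperalgesia.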

Rattus norvegicus [7] = assay: Inhibition of ethanol-induced gastric mucosal damage in Wistar rat assessed as ulcer index at 30 mg/kg, po; type: functional, Gastric mucosa
In short: (§4)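 After 24 h fasting, male Wistar rats (140–160 g; n = 10) received oral 0.5 mL acidified ethanol (98% ethanol in 200 mmol/l HCl), with oral test doses and methylcellulose vehicle. Stomachs removed 1 h later and scored blind on a 0–4 scale. Lesion index = lesion number × severity. % inhibition calculated against control lesion index.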

Rattus norvegicus [8] = assay: Analgesic activity in chronic model Wistar rat assessed as reversal of carrageenan-induced hind paw edema at 30 mg/kg, po after 60 mins by mechanical hyperalgesia test relative to celecoxib; type: functional; in short: as §3
Rattus norvegicus [9] = assay: Analgesic activity in chronic model Wistar rat assessed as reversal of carrageenan-induced hind paw edema at 10 mg/kg, po after 30 mins by mechanical hyperalgesia test relative to celecoxib; type: functional; in short: as §3
Rattus norvegicus [10] = assay: Analgesic activity in acute model Wistar rat assessed as reversal of carrageenan-induced hind paw edema at 30 mg/kg, po after 120 mins by mechanical hyperalgesia test relative to celecoxib; type: functional; in short: as §3
Rattus norvegicus [11] = assay: Antiinflammatory activity in Wistar rat assessed as inhibition of carrageenan-induced paw edema after 4 hrs; type: functional
Rattus norvegicus [12] = assay: Antiinflammatory activity in Wistar rat assessed as inhibition of carrageenan-induced paw edema
Rattus norvegicus [13] = assay: Inhibition of ethanol-induced gastric mucosal damage in Wistar rat at 60 mg/kg, po; type: functional; settings: Gastric mucosa; in short: as §4
Rattus norvegicus [14] = assay: Effect on acetic acid-induced chronic gastric ulcer Wistar rat assessed as area of ulcer at 30 mg/kg, po; type: functional, Stomach; in short: as §2
Rattus norvegicus [15] = assay: Inhibition of ethanol-induced gastric mucosal damage in Wistar rat assessed as ulcer index at 60 mg/kg, po; type: functional, Gastric mucosa; in short: as §4
Rattus norvegicus [16] = assay: Inhibition of ethanol-induced gastric mucosal damage in Wistar rat at 30 mg/kg, po; type: functional; settings: Gastric mucosa; in short: as §4
Rattus norvegicus [17] = assay: Analgesic activity in chronic model Wistar rat assessed as reversal of carrageenan-induced hind paw edema at 10 mg/kg, po after 120 mins by mechanical hyperalgesia test relative to celecoxib; type: functional; in short: as §3
Rattus norvegicus [18] = assay: Analgesic activity in acute model Wistar rat assessed as reversal of carrageenan-induced hind paw edema at 10 mg/kg, po after 120 mins by mechanical hyperalgesia test relative to celecoxib; type: functional; in short: as §3
Rattus norvegicus [19] = assay: Analgesic activity in acute model Wistar rat assessed as reversal of carrageenan-induced hind paw edema at 10 mg/kg, po after 60 mins by mechanical hyperalgesia test relative to celecoxib; type: functional; in short: as §3
Rattus norvegicus [20] = assay: Analgesic activity in chronic model Wistar rat assessed as reversal of carrageenan-induced hind paw edema at 30 mg/kg, po after 180 mins by mechanical hyperalgesia test relative to celecoxib; type: functional; in short: as §3
Rattus norvegicus [21] = assay: Analgesic activity in acute model Wistar rat assessed as reversal of carrageenan-induced hind paw edema at 30 mg/kg, po after 180 mins by mechanical hyperalgesia test relative to celecoxib; type: functional; in short: as §3
Rattus norvegicus [22] = assay: Increase in body weight in acetic acid-induced chronic gastric ulcer Wistar rat at 30 mg/kg, po; type: functional, Stomach; in short: as §2
Rattus norvegicus [23] = assay: Analgesic activity in chronic model Wistar rat assessed as reversal of carrageenan-induced hind paw edema at 30 mg/kg, po after 30 mins by mechanical hyperalgesia test relative to celecoxib; type: functional; in short: as §3
Rattus norvegicus [24] = assay: Analgesic activity in acute model Wistar rat assessed as reversal of carrageenan-induced hind paw edema at 30 mg/kg, po after 60 mins by mechanical hyperalgesia test relative to celecoxib; type: functional; in short: as §3
Rattus norvegicus [25] = assay: Inhibition of ethanol-induced gastric mucosal damage in Wistar rat assessed as ulcer index at 15 mg/kg, po; type: functional, Gastric mucosa; in short: as §4
Rattus norvegicus [26] = assay: Analgesic activity in chronic model Wistar rat assessed as reversal of carrageenan-induced hind paw edema at 10 mg/kg, po after 60 mins by mechanical hyperalgesia test relative to celecoxib; type: functional; in short: as §3
Rattus norvegicus [27] = assay: Analgesic activity in acute model Wistar rat assessed as reversal of carrageenan-induced hind paw edema at 10 mg/kg, po after 180 mins by mechanical hyperalgesia test relative to celecoxib; type: functional; in short: as §3
Rattus norvegicus [28] = assay: Analgesic activity in chronic model Wistar rat assessed as reversal of carrageenan-induced hind paw edema at 10 mg/kg, po after 180 mins by mechanical hyperalgesia test relative to celecoxib; type: functional; in short: as §3
Rattus norvegicus [29] = assay: Inhibition of ethanol-induced gastric mucosal damage in Wistar rat at 15 mg/kg, po; type: functional; settings: Gastric mucosa; in short: as §4

`Cc1ccc(-c2cc(C(F)(F)F)nn2-c2ccc(S(=O)(=O)NOCCC(=O)O)cc2)cc1` was tested, and the Inhibition (Rattus norvegicus [1]) was 11.9%, the Inhibition (Rattus norvegicus [2]) was 12.8% and the Inhibition (Rattus norvegicus [3]) was 23.6%.

For `COc1ccc2c(c1)c(CC(=O)O)c(C)n2C(=O)c1ccc(Cl)cc1` [INDOMETHACIN], the Activity (Rattus norvegicus [4]) was 39 mm2 and the Activity (Rattus norvegicus [5]) was 2 g.

For `Cc1ccc(-c2cc(C(F)(F)F)nn2-c2ccc(S(=O)(=O)NOCCC(=O)[O-])cc2)cc1.[Na+]`, the Inhibition (Rattus norvegicus [1]) was 24.9%, the Inhibition (Rattus norvegicus [2]) was 33.9% and the inhibition in vivo at 10 mg/kg (Rattus norvegicus [3]) was 32%.

With `CCOC(=O)CONS(=O)(=O)c1ccc(-n2nc(C(F)(F)F)cc2-c2ccc(C)cc2)cc1` the inhibition in vivo at 10 mg/kg (Rattus norvegicus [1]) was 20.6%, the inhibition in vivo at 10 mg/kg (Rattus norvegicus [2]) was 23.1% and the inhibition in vivo at 10 mg/kg (Rattus norvegicus [3]) was 13.3%.

For `Cc1ccc(-c2cc(C(F)(F)F)nn2-c2ccc(S(=O)(=O)NO[C@H](C)C(=O)O)cc2)cc1`, the inhibition in vivo at 10 mg/kg (Rattus norvegicus [1]) was 6.7%, the inhibition in vivo at 10 mg/kg (Rattus norvegicus [2]) was 15.3% and the inhibition in vivo at 10 mg/kg (Rattus norvegicus [3]) was 18.4%.

With `Cc1ccc(-c2cc(C(F)(F)F)nn2-c2ccc(S(=O)(=O)NOC(C)C(=O)O)cc2)cc1` (racemic; 21) the inhibition in vivo at 10 mg/kg (Rattus norvegicus [1]) was 16.2%, the inhibition in vivo at 10 mg/kg (Rattus norvegicus [2]) was 21.8% and the inhibition in vivo at 10 mg/kg (Rattus norvegicus [3]) was 38.4%.

Compound `CCOC(=O)C(C)ONS(=O)(=O)c1ccc(-n2nc(C(F)(F)F)cc2-c2ccc(C)cc2)cc1` (racemic) has an inhibition in vivo at 10 mg/kg (Rattus norvegicus [1]) of 7.3%, an inhibition in vivo at 10 mg/kg (Rattus norvegicus [2]) of 15.7% and an inhibition in vivo at 10 mg/kg (Rattus norvegicus [3]) of 23.5%.

Compound `Cc1ccc(-c2cc(C(F)(F)F)nn2-c2ccc(S(N)(=O)=O)cc2)cc1` [CELECOXIB] has an Activity (Rattus norvegicus [6]) of 34%, an inhibition in vivo at 10 mg/kg (Rattus norvegicus [1]) of 12.3% and a UI (Rattus norvegicus [7]) of 49.4. It also gave an Activity (Rattus norvegicus [8]) of 34%, an Activity (Rattus norvegicus [9]) of 24% and an Activity (Rattus norvegicus [10]) of 3%. For the same compound, the ED30 (Rattus norvegicus [11]) was 23 mg/kg, the ED30 (Rattus norvegicus [12]) was greater than 30 mg/kg and the inhibition in vivo at 60 mg/kg (Rattus norvegicus [13]) was 55%. For the same compound, the Activity (Rattus norvegicus [14]) was 8.2 mm2, the UI (Rattus norvegicus [15]) was 44.4 and the inhibition in vivo at 30 mg/kg (Rattus norvegicus [16]) was 19%. It also gave an Activity (Rattus norvegicus [17]) of 0%, an Activity (Rattus norvegicus [18]) of 0% and an Activity (Rattus norvegicus [19]) of 0%. The Activity (Rattus norvegicus [20]) was 26%, the Activity (Rattus norvegicus [21]) was 0% and the Activity (Rattus norvegicus [22]) was 32 g. The Activity (Rattus norvegicus [23]) was 54%, the Activity (Rattus norvegicus [24]) was 24% and the UI (Rattus norvegicus [25]) was 80.6. It also gave an Activity (Rattus norvegicus [26]) of 17%, an Activity (Rattus norvegicus [27]) of 0% and an Activity (Rattus norvegicus [28]) of 0%. For the same compound, the inhibition in vivo at 15 mg/kg (Rattus norvegicus [29]) was 18%, the inhibition in vivo at 10 mg/kg (Rattus norvegicus [2]) was 18.6% and the inhibition in vivo at 10 mg/kg (Rattus norvegicus [3]) was 24.2%.

`Cc1ccc(-c2cc(C(F)(F)F)nn2-c2ccc(S(=O)(=O)NO[C@@H](C)C(=O)O)cc2)cc1` was tested, and the inhibition in vivo at 10 mg/kg (Rattus norvegicus [1]) was -6.3%, the inhibition in vivo at 10 mg/kg (Rattus norvegicus [2]) was -9.3% and the inhibition in vivo at 10 mg/kg (Rattus norvegicus [3]) was 0.9%.

`Cc1ccc(-c2cc(C(F)(F)F)nn2-c2ccc(S(=O)(=O)NOC(C)C(=O)O)cc2)cc1` (racemic; 16) showed an Activity (Rattus norvegicus [6]) of 34%, an Inhibition (Rattus norvegicus [1]) of 17.9% and a UI (Rattus norvegicus [7]) of 35. It also gave an Activity (Rattus norvegicus [8]) of 54%, an Activity (Rattus norvegicus [9]) of 23% and an Activity (Rattus norvegicus [10]) of 59%. It also gave an ED30 (Rattus norvegicus [11]) of 5.7 mg/kg, an ED30 (Rattus norvegicus [12]) of 8.4 mg/kg and an inhibition in vivo at 60 mg/kg (Rattus norvegicus [13]) of 76%. The Activity (Rattus norvegicus [14]) was 2.4 mm2, the UI (Rattus norvegicus [15]) was 15.8 and the inhibition in vivo at 30 mg/kg (Rattus norvegicus [16]) was 43%. It also gave an Activity (Rattus norvegicus [17]) of 28%, an Activity (Rattus norvegicus [18]) of 30% and an Activity (Rattus norvegicus [19]) of 24%. The Activity (Rattus norvegicus [20]) was 19%, the Activity (Rattus norvegicus [21]) was 35% and the Activity (Rattus norvegicus [22]) was 43 g. The Activity (Rattus norvegicus [23]) was 42%, the Activity (Rattus norvegicus [24]) was 89% and the UI (Rattus norvegicus [25]) was 43. For the same compound, the Activity (Rattus norvegicus [26]) was 22%, the Activity (Rattus norvegicus [27]) was 15% and the Activity (Rattus norvegicus [28]) was 20%. The inhibition in vivo at 15 mg/kg (Rattus norvegicus [29]) was 35%, the Inhibition (Rattus norvegicus [2]) was 31.1% and the Inhibition (Rattus norvegicus [3]) was 41%.

`Cc1ccc(-c2cc(C(F)(F)F)nn2-c2ccc(S(=O)(=O)NOCC(=O)O)cc2)cc1` [listing 1 of 2 here] gave an Inhibition (Rattus norvegicus [1]) of 17.1%, an Inhibition (Rattus norvegicus [2]) of 21.3% and an Inhibition (Rattus norvegicus [3]) of 13.1%.

`Cc1ccc(-c2cc(C(F)(F)F)nn2-c2ccc(S(=O)(=O)NOCC(=O)O)cc2)cc1` [listing 2 of 2 here] was tested, and the inhibition in vivo at 10 mg/kg (Rattus norvegicus [1]) was 24.7%, the inhibition in vivo at 10 mg/kg (Rattus norvegicus [2]) was 33.2% and the inhibition in vivo at 10 mg/kg (Rattus norvegicus [3]) was 26%.
